TbMetRS inhib = T. brucei MetRS inhibitors, primary screen, biochemical, luminescence; methionyl-tRNA synthetase (Trypanosoma brucei brucei); purified T. brucei MetRS, ATP depletion, Kinase-Glo luminescence; inhibition, % at 11.9 µM; hit rate 0.4% among 360,000; AID 624268, 2012;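 active means inhibition above a per-plate cutoff of the control wells' mean inhibition plus 3 SD, cut at about 5.5% in these data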;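 further: 0% = DMSO wells median and 100% = median of wells with control inhibitor compound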
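Assay system: T. brucei methionyl-tRNA synthetase, purified | Medium: HEPES buffer with MgCl2, KCl, DTT, spermine, BSA, pyrophosphatase | Compound: 11.9 µM single point | Incubation: 15 min enzyme-compound preincubation, 2 h reaction, 10 min detection, 25 °C | Measured by: Kinase-Glo luciferase luminescence reporting remaining unconsumed ATP | Measure: % inhibition normalized to control-well medians | Replication: Singlicate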
core dimer inh = inhibitors of HCV core protein dimerization, primary screen, biochemical, TR-FRET, high-throughput; TR-FRET GST/Flag-core106 dimerization, 1536-well; inhibition, % at 5 µM; hit rate 0.33% among 300,000; AID 1899, 2009;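 active means inhibition above the mean of all tested compounds plus 3 SD, set per screening campaign, cut at about 45% in these data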
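Test system: GST/Flag-tagged HCV core106 proteins; Medium: KF-containing HEPES buffer, pH 7.45, DTT, CHAPS, BSA; Times: compound-protein-antibody incubation 4 h at 22.5 °C; Detection: TR-FRET 671 and 617 nm emission; Benchmarks: wells lacking GST-core106 and wells with excess unlabelled core106.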
NS3 helicase inh = inhibitors of HCV NS3 helicase, primary screen, biochemical, Cy5 molecular beacon fluorescence; inhibition, % at 10.9 µM; AID 1800, 2009; hit rate 0.56% among 290,000; Hepatitis C virus NS3 helicase; NS3 helicase DNA unwinding;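 active means inhibition above the mean of all tested compounds plus 3 SD, set per campaign, cut at about 35% in these data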;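 further: 0% = DMSO wells and 100% = thioflavine S control wells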
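Compound dosing – single dose, 10.9 µM nominal final, DMSO 0.8% final · System – NS3 helicase fragment of HCV · Buffer or medium – MOPS pH 6.5, MgCl2, DTT, Tween20, BSA · Signal – Cy5 beacon fluorescence read at start and 1 h · Also added – annealed dual-labelled DNA beacon duplex, ATP-started · Schedule – 1 h at 25 °C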
Hep lipid drop = inhibitors of hepatocyte lipid droplet formation, primary screen, imaging, high-throughput imaging, BODIPY stain | inhibition, % at 6.5 µM | AID 1656, 2009 | AML12 mouse hepatocytes, oleate lipid droplets | hit rate 0.4% among 240,000;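 active means lipid droplet intensity inhibited by at least 50%, with more than 500 cells counted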
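Assay system: AML12 hepatocytes (mouse) / Also added: 100 µM oleic acid challenge / Times: overnight treatment with compound plus oleate / Detection: high-content imaging of BODIPY-stained droplets and DAPI nuclei / Evaluation: % inhibition of lipid droplet signal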
Hep lipid conf = hepatocyte lipid droplet accumulation inhibitors, confirmation, imaging, AML12 mouse hepatocytes, single concentration, high-content; inhibition, % at 5.2 µM; hit rate 65% among 870; shares compounds with Hep lipid drop; BODIPY lipid droplet imaging; droplets induced with 100 µM oleic acid; AID 463183, 2010;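 active means inhibition of lipid droplet metric at least 50%, with more than 300 cells in each of four replicates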;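 further: plate controls were DMSO with oleic acid for no effect and 5 µM Triacsin-C for full effect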
AML12 tox img = AML12 hepatocyte cytotoxicity, counter-screen for hepatic lipid droplet formation project, imaging, DAPI nuclear morphology imaging; shares compounds with Hep lipid drop; AID 463200, 2010; hit rate 3% among 870; AML12 mouse hepatocytes; stronger effect = higher value; cells fed 100 µM oleate overnight; z-score at 5 µM; in the data active means z-score above about 6.3;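 further: compound exposure lasted overnight at 37 °C before fixation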
AML12 tox conf = AML12 hepatocyte cytotoxicity, confirmation, cytotoxicity control for hepatic lipid droplet formation project, cell-based, single concentration. shares compounds with Hep lipid drop. AML12 mouse hepatocyte viability, ATP luminescence; cells loaded with 100 µM oleic acid. cytotoxicity, % at 50 µM. 530 tested, under 10 active. AID 463219, 2010;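 active means cytotoxicity above 50% in each of four replicates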;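 further: compound exposure lasted overnight at 37 °C before the ATP read; 0% = DMSO-treated cells and 100% = wells with no cells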
* marks the source's active call; other numbers are inactive results. In the library only some 1.3% were active in any assay of this set; here they are far more common.

For O=c1c2cc(Cl)ccc2nc(-c2ccc([N+](=O)[O-])cc2)n1O the results were TbMetRS inhib 0, core dimer inh -25, NS3 helicase inh -6 and Hep lipid drop -4.
`CNC(=O)c1[nH]cnc1C(=O)Nc1ccccn1` gave TbMetRS inhib 1, core dimer inh -3, NS3 helicase inh 1 and Hep lipid drop -1.
`COc1ccc(C2CC(c3cccs3)=NN2C(=O)CSc2nc3ccccc3s2)cc1` (stereo not drawn) gave TbMetRS inhib 0, core dimer inh 12, NS3 helicase inh -1, Hep lipid drop 74*, Hep lipid conf 101*, AML12 tox img -0.94 and AML12 tox conf 4.
`CCCOc1ccccc1C(=O)N(Cc1ccc(C)o1)C1CCS(=O)(=O)C1` (stereo not drawn) gave TbMetRS inhib 0, core dimer inh 2, NS3 helicase inh 6, Hep lipid drop 65*, Hep lipid conf 78*, AML12 tox img 0.48 and AML12 tox conf -3.
For COc1ccccc1CNS(=O)(=O)c1ccc2c(c1)CC(C)N2C(=O)C1CC1 (stereo not drawn) the results were TbMetRS inhib 0, core dimer inh 0, NS3 helicase inh -2, Hep lipid drop 79*, Hep lipid conf 106*, AML12 tox img -1.1 and AML12 tox conf 18.
CCCCCCCCC[n+]1cccc2c3ccccc3ccc21 was read as TbMetRS inhib 5.7*, core dimer inh 4 and NS3 helicase inh -81.
CC1=CC(C)(C)N2C(=O)C3(NCCc4c3[nH]c3ccccc43)c3cccc1c32 (stereo not drawn) was read as TbMetRS inhib 0, core dimer inh -4, NS3 helicase inh -5, Hep lipid drop 62*, Hep lipid conf 105*, AML12 tox img 0.51 and AML12 tox conf 12.
For CCN1C(=O)c2ccccc2Sc2ccc(C(=O)NCCC(C)C)cc21 the results were TbMetRS inhib 0, core dimer inh 13, NS3 helicase inh -6, Hep lipid drop 95*, Hep lipid conf 98* and AML12 tox img 0.8.
For CN1CCN(c2ccc(CNC(=O)c3ccc(-c4ccc(F)c(F)c4)c4ccoc34)cc2)CC1 the results were TbMetRS inhib 0.
O=C(CCCOc1ccc(Cl)cc1Cl)Nc1ncccn1 was read as TbMetRS inhib 1, core dimer inh 4, NS3 helicase inh -1 and Hep lipid drop 2.
COc1ccc(N2CCN(C(=O)c3cc(C)on3)CC2)cc1 was read as TbMetRS inhib -1, core dimer inh -5, NS3 helicase inh 11, Hep lipid drop 56*, Hep lipid conf -10 and AML12 tox img -0.44.
COc1ccccc1Nc1nnc(SCC(=O)Nc2nc(-c3ccc(F)cc3)cs2)s1 was read as TbMetRS inhib 0, core dimer inh 21, NS3 helicase inh 14, Hep lipid drop 68*, Hep lipid conf 45 and AML12 tox img 0.44.
CC(C)N1C(=O)C(=O)N(CC(=O)N2c3ccccc3CC2C)C1=O (stereo not drawn) was read as TbMetRS inhib 0.
For CC1Cc2cc(S(=O)(=O)NCCC(=O)N(C)Cc3ccccc3)ccc2N1C(=O)C1CC1 (stereo not drawn) the results were TbMetRS inhib 0, core dimer inh 11, NS3 helicase inh -1, Hep lipid drop 61*, Hep lipid conf 67*, AML12 tox img -0.84 and AML12 tox conf 21.
`CCN(CC(=O)Nc1ccccc1C(F)(F)F)C(=O)c1cc(-c2cccs2)nn1-c1ccccc1` gave TbMetRS inhib -1, core dimer inh 13, NS3 helicase inh -12, Hep lipid drop 65*, Hep lipid conf 103*, AML12 tox img -0.44 and AML12 tox conf 14.
`COc1ccc2[nH]c(=O)c(CNc3ccccc3)cc2c1` gave TbMetRS inhib -1, core dimer inh 5 and NS3 helicase inh 16.
Screening CCc1ccccc1NC(=O)c1cccc(NC(=O)/C=C/c2ccco2)c1 returned TbMetRS inhib 0, core dimer inh 9, NS3 helicase inh 19, Hep lipid drop 53*, Hep lipid conf 51 and AML12 tox img 4.3.
`O=C(CCC(=O)Nc1nnc(C2CCCCC2)s1)Nc1ccc(F)cc1` gave TbMetRS inhib 0, core dimer inh -11, NS3 helicase inh 12 and Hep lipid drop -23.
For COc1ccc(NC(=O)CN2C(=O)NC(c3ccccc3)(c3ccccc3)C2=O)cc1OC the results were TbMetRS inhib -1, core dimer inh 11, NS3 helicase inh -32, Hep lipid drop 105*, Hep lipid conf 103*, AML12 tox img -0.13 and AML12 tox conf 2.
`COc1ccc(/C=N\NC(=O)c2ccccc2F)cc1COc1ccc(F)cc1` gave TbMetRS inhib -1, core dimer inh 4, NS3 helicase inh 3 and Hep lipid drop -6.
Screening COC(=O)c1cc(-c2ccc(Cl)cc2)n[nH]1 returned TbMetRS inhib 1, core dimer inh -11, NS3 helicase inh -5 and Hep lipid drop -8.
For CCOC(=O)[C@]12CCC=C1N(Cc1ccc3c(c1)OCO3)C(=O)[C@H](CC(=O)NCCCN1CCCC1=O)C2 the results were TbMetRS inhib 0.
Screening CC(=O)c1c(C)oc2c1cc(NS(=O)(=O)c1ccc(C(=O)O)cc1)c1ccccc12 returned TbMetRS inhib -1, core dimer inh -4, NS3 helicase inh -11 and Hep lipid drop -15.
Screening CCCCOc1ccc(/C=C/C(=O)OCC(=O)c2c(N)n(C)c(=O)n(C)c2=O)cc1OCC returned TbMetRS inhib 0, core dimer inh 11, NS3 helicase inh -11, Hep lipid drop 52*, Hep lipid conf 67*, AML12 tox img -0.41 and AML12 tox conf -2.
For O=C(C[C@@H]1CC[C@H](NC(=O)Cc2ccccn2)[C@@H](CO)O1)NCCc1ccccc1 the results were TbMetRS inhib -1.
Screening CCOC(=O)C1(C)CCCN(C(=O)c2ccccc2C(F)(F)F)C1 (stereo not drawn) returned TbMetRS inhib 0.
O=C(CNC(=O)c1cccc(F)c1)N/N=C/c1cccs1 was read as TbMetRS inhib 0, core dimer inh 7, NS3 helicase inh 25 and Hep lipid drop 19.
For CC(C)(C)c1ccc(-c2nnc(SCC(=O)Nc3sc4c(c3C#N)CCCC4)o2)cc1 the results were TbMetRS inhib 0, core dimer inh 8, NS3 helicase inh 27, Hep lipid drop 58*, Hep lipid conf 2 and AML12 tox img -1.3.

Screening results: PubChem BioAssay, several laboratories
